Experimental data taken from PubChem BioAssay AID540295 (The Scripps Research Institute Molecular Screening Center, 2011).
The whole screen tested about 360,000 compounds, of which about 1,700 (0.47%) were called active. What follows is part of a selection rich in actives, with near analogues and random picks from the rest. Unmarked numbers belong to inactive results.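 The calls were made as follows: active = inhibition above its plate's cutoff, the mean of tested wells on that plate plus 3 SD (cut at about 29% in these data); inactive = the rest.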

The compounds below were run against Melanocortin receptor 4 (Homo sapiens) (UniProt P32245) (assay: MC4R antagonists of cAMP signaling, primary screen, cell-based, TR-FRET, antagonist arm of biased-ligand search (AID 540295;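 also: 0% = Melanotan II alone and 100% = Melanotan II plus saturating MCL0020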)). Settings: MC4R-expressing cells, MTII-stimulated cAMP, LANCE TR-FRET; at 6.5 µM; stronger effect = higher value.
Sequence of Melanocortin receptor 4 (Homo sapiens) (P32245 whole entry, looked up): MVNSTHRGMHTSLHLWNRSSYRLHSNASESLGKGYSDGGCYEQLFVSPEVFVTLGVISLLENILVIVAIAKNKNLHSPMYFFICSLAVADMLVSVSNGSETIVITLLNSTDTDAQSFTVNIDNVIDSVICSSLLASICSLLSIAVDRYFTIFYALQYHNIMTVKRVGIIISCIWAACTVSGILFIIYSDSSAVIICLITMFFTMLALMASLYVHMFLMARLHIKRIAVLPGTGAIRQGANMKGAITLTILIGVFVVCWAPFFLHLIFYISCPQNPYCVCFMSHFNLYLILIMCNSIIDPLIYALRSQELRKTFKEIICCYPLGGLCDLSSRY
Procedure, shortened: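 Material – human MC4R-expressing U2OS cells · Repeats – no replicates · Detection – TR-FRET with Eu-cAMP and labeled anti-cAMP, 671 nm · Times – compound 30 min, challenge 1 h, detection 1 h · Compound – single nominal compound dose of 6.5 µM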
In the case of `COc1cccc(N2C(=O)NC(=O)/C(=C\c3ccc([N+](=O)[O-])s3)C2=O)c1`, the inhibition is reported as 28.6% (active). With `CC(=O)c1c(O)n(C2CCCCCC2)c(=O)[nH]c1=O` the inhibition was 2.26%. For `COc1cc(OC)cc(C2(C#N)CCN(C)CC2)c1`, the inhibition was 17%. With `Cc1cccc(N2C(=O)NC(=O)/C(=C\c3cnn(-c4ccccc4)c3)C2=O)c1` the inhibition was 35.2% (active). `O=C(N/N=C/c1c(O)n(C2CC2)c(=S)[nH]c1=O)c1ccccc1Cl` showed an inhibition of 20.1%. For `c1ccc(CCNC2CCCCCC2)cc1`, the inhibition was 17.4%. In the case of `O=C(NC(=S)N1C[C@H]2C[C@H](C1)c1cccc(=O)n1C2)c1ccc(F)cc1`, the inhibition is reported as 7.13%. In the case of `CC(C)c1c(CN(C)C(C)Cc2ccccc2)n(C)n(-c2ccccc2)c1=O` (stereo not given), the inhibition is reported as 10.7%. In the case of `CCN1CCN(c2ccc([N+](=O)[O-])cc2C#N)CC1`, the inhibition is reported as -10.7%. In the case of `Cc1c(C(=O)O)cccc1-n1c(C)cc(/C=C2\C(=O)NC(=O)N(c3ccc4c(c3)OCO4)C2=O)c1C`, the inhibition is reported as 5.16%.
